# Results taken from ChEMBL document CHEMBL2407020, “Design, synthesis, and evaluation of novel VEGFR2 kinase inhibitors: discovery of [1,2,4]triazolo[1,5-a]pyridine derivatives with slow dissociation kinetics” (Bioorg Med Chem, 2013).
# How the values were obtained:
# [1] = Metabolic stability in human liver microsomes; format: ADME, Microsome; settings: read-out: Stability
# Summary of the method: (§1)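 Metabolic stability measured in hepatic microsomes, expressed in µL/min/mg.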
# [2] = Kinetic solubility of the compound in 2nd fluid of Disintegration Test of the Japanese Pharmacopoeia at pH 6.8; format: physicochemical; settings: read-out: Kinetic_solubility
# Summary of the method: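 Kinetic solubility measured in JP2 (2nd fluid of Disintegration Test, Japanese Pharmacopoeia), pH 6.8.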
# [3] = Metabolic stability in mouse liver microsomes; format: ADME, Microsome; settings: read-out: Stability; summary of the method: as §1
SMILES,microsomal CLint [1] [µL/min/mg],solubility kinetic [2] [µg/mL],microsomal CLint [3] [µL/min/mg]
Cc1cc(C(=O)Nc2cccc(Oc3ccc4nc(NC(=O)C5CC5)cn4n3)c2)n(C)n1,6,1.7,43
Cc1cc(NC(=O)c2cc(C)nn2C)cc(Oc2ccc3nc(NC(=O)C4CC4)nn3c2)c1,,3.2,
Cc1cc(C(=O)Nc2cccc(Oc3ccc4nc(NC(=O)C5CC5)cn4c3)c2)n(C)n1,,0.73,
Cc1cc(C(=O)Nc2cc(Oc3ccc4nc(NC(=O)C5CC5)cn4c3)ccc2C)n(C)n1,,2.9,
Cc1cc(C(=O)Nc2cccc(Oc3ccc4nc(NC(=O)C5CC5)sc4n3)c2)n(C)n1,,< 0.04,
Cc1cc(C(=O)Nc2cc(Oc3ccc4nc(NC(=O)C5CC5)sc4n3)ccc2C)n(C)n1,,4.8,
Cc1cc(C(=O)Nc2ccc(C)c(Oc3ccc4nc(NC(=O)C5CC5)nn4c3)c2)n(C)n1,,3.7,
Cc1cc(C(=O)Nc2cccc(Oc3ccc4nc(NC(=O)C5CC5)sc4c3)c2)n(C)n1,,0.22,

# Results, then the molecule that gave them:
microsomal CLint [1] [µL/min/mg],solubility kinetic [2] [µg/mL],microsomal CLint [3] [µL/min/mg],SMILES
,1.2,,Cc1cc(C(=O)Nc2cccc(Oc3ccc4nc(NC(=O)C5CC5)nn4c3)c2)n(C)n1
,53,,Cc1cc(C(=O)Nc2cc(Oc3ccc4nc(NC(=O)C5CC5)nn4c3)ccc2C)n(C)n1
10,65,45,Cc1cc(C(=O)Nc2cc(Oc3ccc4nc(NC(=O)C5CC5)nn4c3)ccc2F)n(C)n1
,0.16,,Cc1nc(C(=O)Nc2cc(Oc3ccc4nc(NC(=O)C5CC5)nn4c3)ccc2C)c(C)s1
,1.2,,Cc1ccc(Oc2ccc3nc(NC(=O)C4CC4)nn3c2)cc1NC(=O)c1scc(C)c1Cl
6,> 93,78,Cc1ccc(Oc2ccc3nc(NC(=O)C4CC4)nn3c2)cc1NC(=O)c1cn(C)nc1C
,> 80,,Cc1ccc(Oc2ccc3nc(NC(=O)C4CC4)nn3c2)cc1NC(=O)c1ccnn1C
,12,,Cc1ccc(Oc2ccc3nc(NC(=O)C4CC4)nn3c2)cc1NC(=O)CC(C)C
,> 78,,Cc1ccc(Oc2ccc3nc(NC(=O)C4CC4)nn3c2)cc1NC(=O)C1CCC1
